Measured values from ChEMBL document CHEMBL2086296, “Synthesis of novel quinoline-2-one based chalcones of potential anti-tumor activity” (Eur J Med Chem, 2012).

Tests used:
[1] = system: LOX IMVI; assay: (§1) Cytotoxicity against human LOXIMVI cells after 24 hrs by SRB assay; format: functional
In short: (§2)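 NCI 60-line screen. Cells in RPMI 1640 with 5% FBS and 2 mM L-glutamine, seeded at 5,000–40,000 cells/well by doubling time, then incubated 24 h at 37 °C, 5% CO2 before dosing. Time-zero plates fixed with TCA at drug addition. DMSO stocks diluted in medium with gentamicin to five concentrations, […]. Protein read by SRB staining. GI50, TGI and LC50 derived relative to control and time-zero.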

[2] = system: KM12; assay: Cytotoxicity against human KM12 cells after 24 hrs by SRB assay; format: functional; conditions: KM12, 24 h; in short: as §2
[3] = system: SW-620; assay: Cytotoxicity against human SW620 cells after 24 hrs by SRB assay; format: cell-based; conditions: sw-620, 24 h
In short: (§3)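 NCI 60-cell-line screen: cells grown in RPMI 1640 with 5% FBS and 2 mM L-glutamine, seeded at 5,000–40,000 cells/well by doubling time, and preincubated 24 h at 37 °C in 5% CO2. Time-zero plates were TCA-fixed. DMSO stocks were diluted in medium with gentamicin to five concentrations (100, 10, 1.0, 0.1, […]). Protein was read by SRB, and GI50, TGI and LC50 were derived against time-zero.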

[4] = system: SK-MEL-5; assay: Cytotoxicity against human SK-MEL-5 cells after 24 hrs by SRB assay; format: functional; conditions: SK-MEL-5, 24 h; in short: as §2
[5] = system: MDA-MB-468; assay: (§4) Cytotoxicity against human MDA-MB-468 cells after 24 hrs by SRB assay; format: functional; conditions: MDA-MB-468, 24 h; in short: as §2
[6] = system: A549; assay: (§5) Cytotoxicity against human A549 cells after 24 hrs by SRB assay; format: cell-based; conditions: a549, 24 h
In short: (§6)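 NCI 60-cell screen. Cells grown in RPMI 1640 with 5% FBS and 2 mM L-glutamine, seeded at 5,000–40,000 cells/well, preincubated 24 h at 37 °C in 5% CO2. Drug stock in DMSO, diluted in medium with gentamicin; five final concentrations, 100, 10, 1.0, 0.1 and […]. Time-zero plates were TCA-fixed. Protein read by SRB staining; GI50, TGI and LC50 taken relative to time-zero.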

[7] = system: SN12C; assay: Cytotoxicity against human SN12C cells after 24 hrs by SRB assay; format: cell-based; in short: as §3
[8] = system: SF-295; assay: Cytotoxicity against human SF295 cells after 24 hrs by SRB assay; format: cell-based; conditions: sf-295, 24 h; in short: as §6
[9] = system: OVCAR-8; assay: Cytotoxicity against human OVCAR8 cells after 24 hrs by SRB assay; format: functional; conditions: OVCAR-8, 24 h; in short: as §2
[10] = system: CCRF-CEM; assay: (§7) Cytotoxicity against human CCRF-CEM cells after 24 hrs by SRB assay; format: cell-based; in short: as §6
[11] = system: NCI-H460; assay: Cytotoxicity against human NCI-H460 cells after 24 hrs by SRB assay; format: cell-based; conditions: nci-h460, 24 h; in short: as §6
[12] = system: MDA-MB-435; assay: (§8) Cytotoxicity against human MDA-MB-435 cells after 24 hrs by SRB assay; format: functional; conditions: MDA-MB-435, 24 h; in short: as §2
[13] = system: CCRF-CEM; assay: as §7; format: functional; in short: as §2
[14] = system: A549; assay: as §5; format: functional; conditions: A549, 24 h; in short: as §2
[15] = system: UACC-62; assay: Cytotoxicity against human UACC62 cells after 24 hrs by SRB assay; format: functional; conditions: UACC-62, 24 h
In short: (§9)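 NCI 60-cell screen. Cells are grown in RPMI 1640 with 5% FBS and 2 mM L-glutamine and seeded at 5,000–40,000 cells/well according to doubling time. They are preincubated 24 h at 37 °C in 5% CO2, and Tz plates are TCA-fixed at drug addition. Drug stock is in DMSO, diluted in medium with gentamicin, and tested at five concentrations (100, 10, 1.0, 0.1, […]). Protein is read by SRB staining. GI50, TGI and LC50 are derived relative to time-zero and control wells.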

[16] = system: SR; assay: (§10) Cytotoxicity against human SR cells after 24 hrs by SRB assay; format: functional; in short: as §9
[17] = system: UACC-257; assay: Cytotoxicity against human UACC257 cells after 24 hrs by SRB assay; format: cell-based; conditions: uacc-257, 24 h; in short: as §3
[18] = system: OVCAR-4; assay: Cytotoxicity against human OVCAR4 cells after 24 hrs by SRB assay; format: functional; conditions: OVCAR-4, 24 h; in short: as §2
[19] = system: RPMI-8226; assay: Cytotoxicity against human RPMI8226 cells after 24 hrs by SRB assay; format: functional; conditions: RPMI-8226, 24 h; in short: as §2
[20] = system: SK-OV-3; assay: Cytotoxicity against human SKOV3 cells after 24 hrs by SRB assay; format: functional; conditions: SK-OV-3, 24 h; in short: as §2
[21] = system: U-251; assay: Cytotoxicity against human U251 cells after 24 hrs by SRB assay; format: cell-based; conditions: u-251, 24 h; in short: as §3
[22] = system: OVCAR-3; assay: (§11) Cytotoxicity against human OVCAR3 cells after 24 hrs by SRB assay; format: functional; conditions: OVCAR-3, 24 h; in short: as §2
[23] = system: HCT-116; assay: Cytotoxicity against human HCT116 cells after 24 hrs by SRB assay; format: functional; conditions: HCT-116, 24 h; in short: as §2
[24] = system: EKVX; assay: Cytotoxicity against human EKVX cells after 24 hrs by SRB assay; format: cell-based; in short: as §6
[25] = system: BT-549; assay: Cytotoxicity against human BT549 cells after 24 hrs by SRB assay; format: functional; conditions: BT-549, 24 h; in short: as §2
[26] = system: ACHN; assay: Cytotoxicity against human ACHN cells after 24 hrs by SRB assay; format: functional; in short: as §2
[27] = system: OVCAR-3; assay: as §11; format: cell-based; conditions: ovcar-3, 24 h; in short: as §6
[28] = system: SF-539; assay: Cytotoxicity against human SF539 cells after 24 hrs by SRB assay; format: cell-based; conditions: sf-539, 24 h; in short: as §6
[29] = system: MDA-MB-231; assay: Cytotoxicity against human MDA-MB-231 cells after 24 hrs by SRB assay; format: cell-based; conditions: mda-mb-231, 24 h; in short: as §6
[30] = system: MDA-MB-468; assay: as §4; format: cell-based; conditions: mda-mb-468, 24 h; in short: as §6
[31] = system: COLO 205; assay: Cytotoxicity against human COLO205 cells after 24 hrs by SRB assay; format: functional; conditions: COLO 205, 24 h; in short: as §2
[32] = system: SR; assay: as §10; format: cell-based; in short: as §3
[33] = system: RXF 393; assay: Cytotoxicity against human RXF393 cells after 24 hrs by SRB assay; format: functional; conditions: RXF 393, 24 h; in short: as §2
[34] = system: SNB-19; assay: Cytotoxicity against human SNB19 cells after 24 hrs by SRB assay; format: functional; conditions: SNB-19, 24 h; in short: as §9
[35] = system: NCI/ADR-RES; assay: Cytotoxicity against human NCI/ADR-RES cells after 24 hrs by SRB assay; format: functional; in short: as §2
[36] = system: LOX IMVI; assay: as §1; format: cell-based; in short: as §6
[37] = system: MDA-MB-435; assay: as §8; format: cell-based; conditions: mda-mb-435, 24 h; in short: as §6
[38] = Cytotoxicity against human Hs 578T cells after 24 hrs by SRB assay; format: cell-based; in short: as §6

O=C(/C=C/c1cc2ccccc2[nH]c1=O)/C=C/c1cc2ccccc2[nH]c1=O
GI50 [1]: 0.134 µM | TGI [1]: 0.352 µM | GI50 [2]: 0.494 µM | TGI [2]: 1.83 µM | LC50 [3]: > 100 µM | GI50 [4]: 5.63 µM | TGI [4]: > 100 µM | GI50 [5]: 1.58 µM | TGI [5]: 4.39 µM | LC50 [6]: > 100 µM | LC50 [7]: > 100 µM | LC50 [8]: > 100 µM | GI50 [9]: 2.6 µM | TGI [9]: > 100 µM | LC50 [10]: > 100 µM | LC50 [11]: > 100 µM | GI50 [12]: 0.258 µM | TGI [12]: 0.81 µM | GI50 [13]: 0.697 µM | TGI [13]: > 100 µM | GI50 [14]: 0.764 µM | GI50 [15]: 4.61 µM | TGI [15]: > 100 µM | GI50 [16]: 1.14 µM | TGI [16]: > 100 µM | LC50 [17]: > 100 µM | GI50 [18]: 2.06 µM | TGI [18]: > 100 µM | GI50 [19]: 0.341 µM | TGI [19]: > 100 µM | GI50 [20]: 18.1 µM | TGI [20]: > 100 µM | LC50 [21]: > 100 µM | GI50 [22]: 4.2 µM | TGI [22]: > 100 µM | GI50 [23]: 0.131 µM | TGI [23]: 0.299 µM | LC50 [24]: > 100 µM | GI50 [25]: 1.9 µM | TGI [25]: 6.15 µM | GI50 [26]: 2.49 µM | TGI [26]: > 100 µM | LC50 [27]: > 100 µM | LC50 [28]: > 100 µM | LC50 [29]: > 100 µM | LC50 [30]: > 100 µM | GI50 [31]: 2.89 µM | TGI [31]: > 100 µM | LC50 [32]: > 100 µM | GI50 [33]: 1.79 µM | TGI [33]: 3.73 µM | GI50 [34]: 5.12 µM | TGI [34]: > 100 µM | GI50 [35]: > 100 µM | TGI [35]: > 100 µM

O=C(/C=C/c1cc2ccccc2[nH]c1=O)c1ccc(O)cc1
GI50 [1]: 2.47 µM | TGI [1]: 12.7 µM | GI50 [2]: 1.89 µM | TGI [2]: 4.5 µM | LC50 [3]: > 100 µM | GI50 [4]: 3.98 µM | TGI [4]: 13.3 µM | GI50 [5]: 2.12 µM | TGI [5]: 5.3 µM | LC50 [6]: 89.9 µM | LC50 [7]: > 100 µM | LC50 [8]: > 100 µM | GI50 [9]: 3.23 µM | TGI [9]: 21.1 µM | LC50 [10]: > 100 µM | LC50 [11]: > 100 µM | GI50 [12]: 2.94 µM | TGI [12]: 16.8 µM | GI50 [13]: 2.38 µM | TGI [13]: > 100 µM | GI50 [14]: 2.73 µM | TGI [14]: 11.8 µM | GI50 [15]: 2.88 µM | TGI [15]: 8.73 µM | GI50 [16]: 1.66 µM | LC50 [17]: 47.9 µM | GI50 [19]: 3.2 µM | TGI [19]: 24.8 µM | LC50 [21]: 45.3 µM | LC50 [36]: > 100 µM | GI50 [22]: 3.22 µM | TGI [22]: 11.8 µM | GI50 [23]: 1.94 µM | TGI [23]: 4.38 µM | LC50 [24]: 55.2 µM | GI50 [25]: 1.95 µM | TGI [25]: 5.35 µM | GI50 [26]: 2.67 µM | TGI [26]: 8.86 µM | LC50 [27]: 35 µM | LC50 [28]: 61.674 µM | LC50 [29]: > 100 µM | LC50 [37]: > 100 µM | LC50 [30]: 19.8 µM | LC50 [38]: > 100 µM | GI50 [31]: 4.05 µM | TGI [31]: 19.7 µM | LC50 [32]: > 100 µM | GI50 [33]: 1.65 µM | TGI [33]: 3.23 µM | GI50 [34]: 4.59 µM | TGI [34]: 18 µM | GI50 [35]: 2.9 µM | TGI [35]: > 100 µM
